Screens as filed in PubChem BioAssay.
MrgX1 antagonist: antagonists of human MrgX1 receptor; MRGX1-HEK293 calcium flux, Fluo-4, BAM8-22 antagonism; active compounds read low; B-score at 10 µM; 310,000 tested, 1.3% active; AID 588676;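 active means calcium-response B-score plate-corrected more than 3 library SD below zero, starting fluorescence within 5 deviations, no agonist response on first addition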;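 further: peak minus trough fluorescence over baseline after final BAM8-22 challenge near maximal dose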
Target sequence (Q96LB2 whole entry, looked up): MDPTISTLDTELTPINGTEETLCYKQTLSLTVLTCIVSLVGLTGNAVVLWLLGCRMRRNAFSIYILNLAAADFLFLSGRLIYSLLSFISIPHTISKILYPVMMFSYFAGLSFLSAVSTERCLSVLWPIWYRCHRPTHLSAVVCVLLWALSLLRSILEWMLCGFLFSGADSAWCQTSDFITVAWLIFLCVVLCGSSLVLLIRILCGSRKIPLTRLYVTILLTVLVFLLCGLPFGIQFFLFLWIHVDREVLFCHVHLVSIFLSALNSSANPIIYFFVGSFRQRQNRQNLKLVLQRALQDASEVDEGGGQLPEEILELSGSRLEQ
MrgX1 ag: activates human MrgX1 receptor signaling. Q96LB2. MrgX1-HEK293 cells, Fluo-4 calcium fluorescence, agonist mode; active compounds read high. B-score at 10 µM. 310,000 tested, 0.44% active. AID 588627;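 active means calcium response B-score plate-corrected fluorescence ratio at least 3 library SD, with starting fluorescence B-score inside 5 SD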
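Test system: Stable human MrgX1 HEK293 cell line | Schedule: Overnight plating before 1 h dye loading | Read-out basis: Baseline-normalised fluorescence change ratio, B-scored | Detection: Kinetic calcium dye fluorescence, Fluo-4 NW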
RGS4 inh: inhibitors of human RGS4. B-score at 10 µM. 310,000 tested, 0.45% active. P49798. HEK293 M3R/RGS4 inducible, Fluo-4 calcium flux; active compounds read high; triggered by carbachol at its EC20;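 active means B-score, a plate-corrected calcium signal, over three deviations above library mean, with baseline fluorescence within five deviations of library mean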;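 further: RGS4 expression induced by doxycycline in cells with stable M3 receptor; B-score is computed from the integrated fluorescence ratio over baseline after carbachol; higher B-score means a larger calcium signal and so more RGS4 inhibition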
Target sequence (P49798 whole entry, looked up): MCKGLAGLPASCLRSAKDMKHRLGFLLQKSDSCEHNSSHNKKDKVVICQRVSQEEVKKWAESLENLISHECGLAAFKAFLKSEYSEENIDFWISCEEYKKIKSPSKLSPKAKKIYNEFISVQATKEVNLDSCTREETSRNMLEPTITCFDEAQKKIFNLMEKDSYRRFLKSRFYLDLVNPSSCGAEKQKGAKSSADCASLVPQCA
MrgX1 allo act: allosterically activates human MrgX1 receptor signaling. Q96LB2. MrgX1-HEK293, Fluo-4 calcium flux, FDSS; active compounds read high. B-score at 10 µM. 310,000 tested, 0.63% active. AID 588675;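 active means plate-corrected calcium response at least 3 library SD above typical, normal starting fluorescence, not activating the receptor alone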;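 further: compound read alongside a low EC10 to EC30 dose of BAM8-22 agonist; peak minus trough fluorescence over baseline measured at the second addition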
RGS4 act: potentiators or activators of RGS4; HEK293 M3R/inducible RGS4, carbachol calcium flux Fluo4; active compounds read low; B-score at 10 µM; 310,000 tested, 0.92% active;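 active means B-score of the integrated calcium signal more than 4 SD below the library mean, with starting fluorescence not abnormally high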;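 further: negative B-score means reduced calcium response which marks RGS4 activation or potentiation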
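Test system: HEK293 cells with stable M3R and inducible RGS4; also added: carbachol at ECmax as muscarinic agonist stimulus; schedule: dye loading 30 min 37 °C, buffer rest 30 min RT; technique: kinetic calcium fluorescence imaging with Fluo4-AM dye, 2 µM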
RGS4 inh valid: validation of RGS4 inhibitors | shares compounds with RGS4 inh | 1,700 tested, 65% active | calcium response, % at 10 µM | HEK293 M3R/RGS4, carbachol calcium Fluo-4 fluorescence; carbachol added at its EC20; 0 = buffer wells, 100 = carbachol control;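 active means duplicate-averaged calcium response above the buffer-only control mean plus 5 SD of those controls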;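 further: integrated fluorescence ratio F max minus min over baseline F0; higher response in RGS4-induced cells means RGS4 inhibition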
M3R Ca ctr: checks RGS4 inhibitor effects in non-induced HEK293 M3R cells. 1,900 tested, 20% active. activity (percent), % at 10 µM. carbachol calcium Fluo-4; submaximal (EC20) carbachol stimulus; buffer wells 0%, carbachol control wells 100%. shares compounds with RGS4 inh; call rule not given here;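 further: RGS4 induction absent so cells express M3R without RGS4; higher means more calcium signal and flags a non-specific hit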
RGS4 inh ctr2: signal in non-induced cells without carbachol, RGS4 inhibitor counter-screen. HEK293 M3R/RGS4 non-induced, Fluo-4 calcium, no carbachol; normalised: buffer wells 0%, carbachol wells 100%. 1,900 tested, 22% active. shares compounds with RGS4 inh. calcium response (agonist-mode artifact), % at 10 µM;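 active means duplicate-averaged calcium rise in uninduced cells above buffer wells' mean plus 5 SD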
MrgX1 ag reconf: reconfirmed activator of human MrgX1 receptor signaling. shares compounds with MrgX1 ag. MrgX1-HEK293, Fluo-4 calcium fluorescence, FDSS. activation, % at 10 µM. 600 tested, 78% active. AID 602412;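 active means calcium signal rise, corrected for plate position, at least 3 library SD high, with starting brightness within 5 such deviations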
MrgX1 allo conf: human MrgX1 positive allosteric modulation, re-confirmation | AID 602413 | 1,200 tested, 13% active | MrgX1-HEK293, Fluo-4 calcium fluorescence, FDSS | activation (ratio percentage), % at 10 µM | shares compounds with MrgX1 allo act;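 active means ratio at least 3 SD above the weak peptide control, stable starting fluorescence, no direct agonism earlier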;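 further: compound followed by low BAM8-22 agonist challenge near EC20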
MrgX1 ant reconf: reconfirmed antagonist of human MrgX1 receptor signaling. MrgX1-HEK293, BAM8-22 calcium flux, Fluo-4; active compounds read low. 2,300 tested, 19% active. remaining BAM8-22 calcium response % of control (active compounds read low), % at 10 µM. shares compounds with MrgX1 antagonist;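 active means remaining agonist calcium response no higher than 100% minus 3 SD of agonist-only control wells, with starting fluorescence near control levels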;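 further: agonist BAM8-22 given at a near maximal EC90 to ECmax level; peak minus minimum fluorescence divided by baseline after agonist addition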
HEK293 Ca flux: counter-screen for MrgX1 antagonists: effect in parental HEK293 cells | shares compounds with MrgX1 antagonist | Fluo-4 calcium fluorescence, FDSS | fluorescence ratio F(max-min)/F0 at 10 µM | 4,000 tested, 2% active | AID 624111;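 active means duplicate-averaged calcium fluorescence ratio at least three times the standard deviation of buffer wells, a nonspecific response in parental cells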
HEK293 Ca counter: counter-screen for MrgX1 allosteric activators: effect in parental HEK293 cells; shares compounds with MrgX1 antagonist; parental HEK293 calcium flux, Fluo-4 fluorescence ratio; active compounds read high; fluorescence ratio F(max-min)/F0 at 10 µM; 4,000 tested, 0.4% active;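 active means calcium fluorescence ratio, averaged over duplicates, at least 3 SD of the buffer-well ratio, meaning a nonspecific response in receptor-free cells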;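 further: untransfected parental HEK293 lacking MrgX1 used as counterscreen for MrgX1 allosteric activators; fluorescence change taken during the second addition on a kinetic imager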
HEK293 Ca cntr2: counter-screen for MrgX1 activators: effect in parental HEK293 cells; fluorescence ratio F(max-min)/F0 at 10 µM; 4,000 tested, 8.7% active; shares compounds with MrgX1 antagonist; Fluo-4 calcium fluorescence (FDSS); active compounds read high;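 active means calcium fluorescence ratio at least three times the spread of buffer wells, meaning a non-specific response in parental cells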
* marks the source's active call; other numbers are inactive results; i = inactive; x = no result shown. A selection: hits, their analogues and other compounds. The true share with any hit is near 3.5%.

SMILES | MrgX1 antagonist | MrgX1 ag | RGS4 inh | MrgX1 allo act | RGS4 act | RGS4 inh valid | M3R Ca ctr | RGS4 inh ctr2 | MrgX1 ag reconf | HEK293 Ca flux | HEK293 Ca counter | HEK293 Ca cntr2 | others
CCOC(=O)[C@@H]1[C@H]2COc3ccccc3[C@@H]2N2C(=O)N(c3cccc(C)c3)C(=O)[C@]12C | -5.8* | i | i | i | i | i | i | i | x | i | i | i | MrgX1 ant reconf=i
CS(=O)(=O)N1N=C(c2ccccc2)CC1c1ccc2c(c1)OCO2 (configuration not stated) | i | i | i | i | i | x | x | x | x | x | x | x
COc1ccc2[nH]cc(CCNC(C)=O)c2c1 | i | i | i | i | i | x | x | x | x | x | x | x
O=C(NC(=S)Nc1ccc(F)c(Cl)c1)C1CC1 | i | i | i | i | i | x | x | x | x | x | x | x
CCCCCC(=O)N/N=C(\C)c1ccccn1 | i | 86* | i | i | i | x | x | x | i | i | i | i
Cc1c(-c2nc(N)nc(Nc3ccccc3F)n2)oc2ccccc12 | i | i | i | 16* | i | x | i | i | x | i | i | i | MrgX1 allo conf=59%*
Cc1[nH]nc(SCC(=O)NC2CCCCC2)c1[N+](=O)[O-] | i | i | i | i | i | x | x | x | x | x | x | x
Cc1cnnn1-c1ccc(C(=O)CCl)cc1 | i | 28* | 11* | i | i | 86%* | 38%* | 19%* | 252%* | i | i | 48*
CN1CCN(C(=O)CSc2nc(-c3ccncc3)ccc2C#N)CC1 | i | 35* | i | i | i | x | x | x | 158%* | i | i | i
Oc1ccc(/C=N/Nc2nc(-c3cccnc3)nc3ccccc23)c(O)c1 | i | i | i | i | i | x | x | x | x | x | x | x
Cc1ccc(S(=O)(=O)CCC(=O)c2ccc(O)cc2O)cc1 | i | 30* | 24* | i | i | 62%* | 46%* | i | 127%* | i | i | i
CCOC(=O)C1=C(O)/C(=C\c2cccc(OC)c2)N=C1C | i | 32* | 14* | i | i | 47%* | i | i | 158%* | i | i | i
